Assay results taken from ChEMBL document CHEMBL1134364, “Antipsoriatic anthrones with modulated redox properties. 5. Potent inhibition of human keratinocyte growth, induction of keratinocyte differentiation, and reduced membrane damage by novel 10-arylacetyl-1,8-dihydroxy-9(10H)-anthracenones” (J Med Chem, 2001).

Assays:
[1] = Partition coefficient (logP); type: physicochemical; details: octanol/water
[2] = Inhibition of LTB4 biosynthesis in bovine polymorphonuclear leukocytes using nordihydroguaiaretic acid; type: functional, cell-based, Bos taurus
[3] = Concentration required to inhibit 50% growth of HaCaT cells; type: functional, cell-based; details: Homo sapiens
How it was run: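 HaCaT keratinocytes treated for 48 h. Proliferation read by counting dispersed cells under phase-contrast microscope. Growth inhibition tested for significance against control, N = 3, P < 0.01.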

[4] = (§1) Cytotoxic activity of LDH(mu) release in HaCaT cells was measured after treatment with 2 uM of the compound; type: functional, Homo sapiens
How it was run: (§2)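 HaCaT cells treated with 2 µM compound. Membrane damage read as lactate dehydrogenase activity (mU) released into the culture medium. N = 3, SD < 10%.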

[5] = Deoxyribose degradation activity was measured as hydroxyl radical formation
[6] = Induction of Keratinocyte Differentiation in cross-linked envelope assay at 1 uM expressed as difference of the amount of cross-linked protein as a measure of HaCaT keratinocyte differentiation; type: functional, Homo sapiens
How it was run: (§3)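 HaCaT cultures were 144 h post-confluent; medium replaced, compound added from DMSO stocks diluted in DMEM (final DMSO 0.2%), controls DMSO or medium alone, 48 h. Cells were detached with trypsin/EDTA, lysed in SDS/β-ME, dot-blotted, TCA-heated, Coomassie-stained and scanned. Value is cross-linked protein minus vehicle, per mg protein (Bradford), mean ± SEM of 3 experiments.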

[7] = Induction of Keratinocyte Differentiation in cross-linked envelope assay at 10 uM expressed as difference of the amount of cross-linked protein as a measure of HaCaT keratinocyte differentiation; type: functional, Homo sapiens; how it was run: as §3
[8] = (§4) Induction of Keratinocyte Differentiation in cross-linked envelope assay at 5 uM expressed as difference of the amount of cross-linked protein as a measure of HaCaT keratinocyte differentiation; type: functional, Homo sapiens; how it was run: as §3
[9] = Cytotoxic activity of LDH(mu) release in HaCaT cells was measured after treatment of 2 uM; type: functional, Homo sapiens; how it was run: as §2
[10] = as §1; type: cell-based; details: human; how it was run: as §2
HaCaT = experiment: as §4; type: cell-based; details: Homo sapiens; how it was run: as §3

logP [1]	IC50 [2]	Activity [5]	Compound	IC50 [3]	LDH [4]	Activity [6]	Activity [7]	Activity [8]	LDH [9]	LDH [10]	Activity (ug (mg of protein)-1) (HaCaT)
4.42	6 µM		CSc1ccc(CC(=O)C2c3cccc(O)c3C(=O)c3c(O)cccc32)cc1	1.6 µM							
			O=C1c2c(O)cccc2C(C(=O)Cc2ccc([N+](=O)[O-])cc2)c2cccc(O)c21	4.7 µM	179 MU						
4.46	9 µM	< 0.3	CC(C(=O)C1c2cccc(O)c2C(=O)c2c(O)cccc21)c1ccc(C(=O)c2ccccc2)cc1 (centres undefined)	0.9 µM	191 MU						
4.91	1.5 µM	< 0.3	COc1ccc(COc2ccc(CC(=O)C3c4cccc(O)c4C(=O)c4c(O)cccc43)cc2)cc1	3.2 µM							
4.07	12 µM	< 0.3	COC(=O)c1ccc(CC(=O)C2c3cccc(O)c3C(=O)c3c(O)cccc32)cc1	1.8 µM	164 MU						
3.91	3 µM	0.45	O=C1c2c(O)cccc2C(C(=O)Cc2ccccc2Nc2c(Cl)cccc2Cl)c2cccc(O)c21	1.3 µM	247 MU						
4.2			COc1ccccc1CC(=O)C1c2cccc(O)c2C(=O)c2c(O)cccc21	1.6 µM	125 MU						
4.49	1 µM	< 0.3	O=C1c2c(O)cccc2C(C(=O)Cc2ccc(Cl)cc2)c2cccc(O)c21	2.2 µM							
4.6	0.7 µM	< 0.3	O=C1c2c(O)cccc2C(C(=O)Cc2ccc(Br)cc2)c2cccc(O)c21	2.9 µM							
			O=C1c2c(O)cccc2C(C(=O)Cc2ccc(O)cc2)c2cccc(O)c21	1.7 µM	173 MU	2.5 ug (mg of protein)-1	6.2 ug (mg of protein)-1	5.1 ug (mg of protein)-1			
4.51	1 µM	< 0.3	CCOc1ccc(CC(=O)C2c3cccc(O)c3C(=O)c3c(O)cccc32)cc1	1.7 µM	142 MU						
4.59	15 µM	< 0.3	CC(C)Oc1ccc(CC(=O)C2c3cccc(O)c3C(=O)c3c(O)cccc32)cc1	1.8 µM							
3.58	9 µM		N#Cc1ccc(CC(=O)C2c3cccc(O)c3C(=O)c3c(O)cccc32)cc1	3.2 µM							
4.8	1.5 µM	< 0.3	O=C1c2c(O)cccc2C(C(=O)Cc2ccc(I)cc2)c2cccc(O)c21	3.1 µM							
	0.6 µM	< 0.3	O=C1c2c(O)cccc2C(C(=O)Cc2ccc(OCc3ccccc3)cc2)c2cccc(O)c21	2.4 µM	202 MU						
	0.5 µM		COc1ccc(CC(=O)C2c3cccc(O)c3C(=O)c3c(O)cccc32)cc1	1.1 µM	143 MU	2.3 ug (mg of protein)-1	5.8 ug (mg of protein)-1	5.3 ug (mg of protein)-1			
			O=C1c2c(O)cccc2Cc2cccc(O)c21 [ANTHRALIN]	0.7 µM		3.7 ug (mg of protein)-1	5.8 ug (mg of protein)-1	4.9 ug (mg of protein)-1	294 MU		
2.84	3 µM	0.93	O=C(O)Cc1ccc(CC(=O)C2c3cccc(O)c3C(=O)c3c(O)cccc32)cc1	1.7 µM							
3.02	0.05 µM	0.51	CN(O)C(=O)Cc1ccc(CC(=O)C2c3cccc(O)c3C(=O)c3c(O)cccc32)cc1	0.7 µM		2.8 ug (mg of protein)-1	6.2 ug (mg of protein)-1			199 MU	5.5
3.77	22 µM	0.86	COc1ccc(CC(=O)C2c3cccc(O)c3C(=O)c3c(O)cccc32)cc1OC	4.2 µM							
4.34	6 µM	< 0.3	CCOC(=O)c1ccc(CC(=O)C2c3cccc(O)c3C(=O)c3c(O)cccc32)cc1	1.3 µM							

logP [1]	IC50 [2]	Activity [5]	Compound	IC50 [3]	LDH [4]	Activity [6]	Activity [7]	Activity [8]	LDH [9]	LDH [10]	Activity (ug (mg of protein)-1) (HaCaT)
			O=C1c2c(O)cccc2C(Cc2ccccc2)c2cccc(O)c21			-1 ug (mg of protein)-1	0.9 ug (mg of protein)-1	-0.8 ug (mg of protein)-1			
4.06	1 µM	< 0.3	O=C1c2c(O)cccc2C(C(=O)Cc2ccc3c(c2)OCO3)c2cccc(O)c21	3.3 µM							
			O=C1c2cccc(O)c2C(=O)c2c(O)cccc21 [DANTHRON]			0.6 ug (mg of protein)-1	0 ug (mg of protein)-1	-0.1 ug (mg of protein)-1			
5.41	1.5 µM	< 0.3	CCCCOc1ccc(CC(=O)C2c3cccc(O)c3C(=O)c3c(O)cccc32)cc1	1.2 µM		2.5 ug (mg of protein)-1	3.4 ug (mg of protein)-1	3.4 ug (mg of protein)-1			
3.41	8 µM		COc1ccc(CC(=O)C2c3cccc(O)c3C(=O)c3c(O)cccc32)cc1O	1.9 µM							
4.11	11 µM	< 0.3	O=C1c2c(O)cccc2C(C(=O)Cc2ccc(F)cc2)c2cccc(O)c21	2.6 µM		0.6 ug (mg of protein)-1	3.5 ug (mg of protein)-1	2.4 ug (mg of protein)-1			
4.42	6 µM		CN(C)c1ccc(CC(=O)C2c3cccc(O)c3C(=O)c3c(O)cccc32)cc1	1.3 µM							
4.16	3 µM	< 0.3	COc1cccc(CC(=O)C2c3cccc(O)c3C(=O)c3c(O)cccc32)c1	2.7 µM							
			O=C1c2ccccc2Cc2ccccc21 [ANTHRONE]			0.5 ug (mg of protein)-1	0.8 ug (mg of protein)-1	0.3 ug (mg of protein)-1			
4.4	11 µM		O=C1c2c(O)cccc2C(C(=O)Cc2ccc(C(F)(F)F)cc2)c2cccc(O)c21	1.6 µM							
4.97	1 µM	< 0.3	CCCOc1ccc(CC(=O)C2c3cccc(O)c3C(=O)c3c(O)cccc32)cc1	1.6 µM	132 MU						
5.19	1 µM	< 0.3	COc1cccc(COc2ccc(CC(=O)C3c4cccc(O)c4C(=O)c4c(O)cccc43)cc2)c1	1 µM	159 MU						
4.74	9 µM		O=C1c2c(O)cccc2C(C(=O)Cc2ccc(Cl)c(Cl)c2)c2cccc(O)c21	1.2 µM							
4.43	18 µM	< 0.3	CC(C(=O)C1c2cccc(O)c2C(=O)c2c(O)cccc21)c1ccccc1 (centres undefined)	1 µM							
3.77	9 µM	< 0.3	O=C1c2c(O)cccc2C(C(=O)Cc2c[nH]c3ccccc23)c2cccc(O)c21	0.8 µM	174 MU	1.8 ug (mg of protein)-1	6.2 ug (mg of protein)-1	4.9 ug (mg of protein)-1			
5.02	7 µM	< 0.3	O=C1c2c(O)cccc2C(C(=O)Cc2ccc(-c3ccccc3)cc2)c2cccc(O)c21	2.2 µM		1.8 ug (mg of protein)-1	4.6 ug (mg of protein)-1	3.8 ug (mg of protein)-1			
4.17	2 µM	0.97	CC(C)(C)OC(=O)Nc1ccc(CC(=O)C2c3cccc(O)c3C(=O)c3c(O)cccc32)cc1	1.8 µM							
			CC(C)(C)c1cc(CC(=O)C2c3cccc(O)c3C(=O)c3c(O)cccc32)cc(C(C)(C)C)c1O	3 µM	199 MU						
5.57			CC(C)Cc1ccc(C(C)C(=O)C2c3cccc(O)c3C(=O)c3c(O)cccc32)cc1 (centres undefined)	3.5 µM							
3.29	1 µM	1.43	Nc1ccc(CC(=O)C2c3cccc(O)c3C(=O)c3c(O)cccc32)cc1	1.2 µM		0 ug (mg of protein)-1	6.6 ug (mg of protein)-1	6 ug (mg of protein)-1			
4.54			Cc1ccc(CC(=O)C2c3cccc(O)c3C(=O)c3c(O)cccc32)cc1	0.7 µM	145 MU	2.1 ug (mg of protein)-1	5.1 ug (mg of protein)-1	4.2 ug (mg of protein)-1			
